Assays:
Stenotrophomonas [1] = test: Antimicrobial activity against Stenotrophomonas ICB 7569 after 20 hrs by broth microdilution method; format: functional; settings: ICB 7569, 20 h
Method in brief: (§1)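 Pathogens grown overnight on Columbia agar. Colonies suspended in 0.9% saline to OD 0.1, diluted 1:300 in 1% TSB, final (1-2) × 10^5 cfu/well. Peptides 2-fold serially diluted in 1% TSB from 128 to typically 0.5 μg/mL. Incubation at 37 °C; A595 read after 20 ± 2 h. MIC is the lowest concentration with absorbance not above medium only. Triplicate.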

Klebsiella pneumoniae [2] = test: Antimicrobial activity against Klebsiella pneumoniae ATCC 27799 after 20 hrs by broth microdilution method; format: functional; settings: ATCC 27799, 20 h
Method in brief: (§2)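 Pathogenic strains grown overnight on Columbia agar, colonies suspended in 0.9% saline to OD 0.1, diluted 1:300 in 1% TSB; final (1-2) × 10^5 cfu/well. Peptides 2-fold serially diluted in 1% TSB from 128 μg/mL, typically to 0.5 μg/mL. Incubated 37 °C, absorbance at 595 nm after 20 ± 2 h, in triplicate; MIC = lowest concentration with absorbance not exceeding medium only.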

Escherichia coli [3] = test: Antimicrobial activity against Escherichia coli 70430001 after 20 hrs by broth microdilution method; format: functional; settings: Escherichia coli, 70430001, 20 h; method in brief: as §1
Acinetobacter baumannii [4] = test: Antimicrobial activity against Acinetobacter baumannii ICB 14072 after 20 hrs by broth microdilution method; format: functional; settings: ICB 14072, 20 h; method in brief: as §1
Serum [5] = test: Stability in 25% mouse serum assessed as peptide-12 level at 75 ug/ml after 2 hrs by MALDI-TOF-MS analysis; format: ADME, cell-free
Method in brief: (§3)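 Peptide at 75 μg/mL final in pooled mouse serum (undiluted or 25% v:v aqueous), 37 °C. Triplicate aliquots taken at 0, 30, 60, 120 and 240 min and precipitated with 3% TCA on ice for 10 min. Supernatant neutralized with NaOH and analysed by RP-HPLC on C18 with TFA-containing gradient. Amounts expressed relative to 0 min; metabolites identified by MALDI-TOF-MS.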

Serum [6] = test: Stability in 25% mouse serum assessed as peptide-13 level at 75 ug/ml after 30 mins by MALDI-TOF-MS analysis; format: ADME, cell-free; settings: 0.5 h; method in brief: as §3
Escherichia coli [7] = test: Antimicrobial activity against Escherichia coli 8474 after 20 hrs by broth microdilution method; format: functional; settings: Escherichia coli, 8474, 20 h; method in brief: as §1
Escherichia coli [8] = test: Antibacterial activity against Escherichia coli BL21 AI after 20 hrs by broth microdilution assay; format: functional
Method in brief: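 Nutrient-broth overnight cultures diluted in 1% TSB; E. coli BL21AI 7.5 × 10^5 cells/well, M. luteus ATCC 10240 2 × 10^6 cells/well. Peptides serially 2-fold diluted in 1% TSB from 128 to typically 0.5 μg/mL. Incubation at 37 °C; A595 read after 20 ± 2 h. MIC is the lowest concentration with absorbance not above medium only. Triplicate.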

[9] = Toxicity in human erythrocytes assessed as hemolytic activity at 600 ug/ml after 1 hr; format: cell-based; settings: erythrocyte
Method in brief: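 Peptides 2-fold serially diluted from 600 to 5 μg/mL in PBS (pH 7.4), mixed 1:1 with 2% washed human erythrocytes in PBS, 37 °C for 1 h. After centrifugation at 1000g, supernatant A405 read. Triton X-100 0.1% as positive control, PBS as negative control.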

Escherichia coli [10] = test: Antimicrobial activity against Escherichia coli 205024 after 20 hrs by broth microdilution method; format: functional; settings: Escherichia coli, 205024, 20 h; method in brief: as §1
Proteus vulgaris [11] = test: Antimicrobial activity against Proteus vulgaris ICB 9081 after 20 hrs by broth microdilution method; format: functional; settings: ICB 9081, 20 h; method in brief: as §1
Klebsiella pneumoniae [12] = test: Antimicrobial activity against Klebsiella pneumoniae 57 USA after 20 hrs by broth microdilution method; format: functional; method in brief: as §1
Pseudomonas aeruginosa [13] = test: Antimicrobial activity against Pseudomonas aeruginosa ATCC 27853 after 20 hrs by broth microdilution method; format: functional; settings: ATCC 27853, 20 h; method in brief: as §2
Enterobacter cloacae [14] = test: Antimicrobial activity against Enterobacter cloacae Ha185 after 20 hrs by broth microdilution method; format: functional; settings: Ha185, 20 h; method in brief: as §2
Pseudomonas aeruginosa [15] = test: Antimicrobial activity against Pseudomonas aeruginosa Walter after 20 hrs by broth microdilution method; format: functional; method in brief: as §2
Pseudomonas aeruginosa [16] = test: Antimicrobial activity against Pseudomonas aeruginosa 60811001 after 20 hrs by broth microdilution method; format: functional; settings: Pseudomonas aeruginosa, 60811001, 20 h; method in brief: as §2
Serum [17] = test: Stability in 25% mouse serum assessed as peptide-13 level at 75 ug/ml after 2 hrs by MALDI-TOF-MS analysis; format: ADME, cell-free; method in brief: as §3
Stenotrophomonas [18] = test: Antimicrobial activity against Stenotrophomonas ICB 7789 after 20 hrs by broth microdilution method; format: functional; settings: ICB 7789, 20 h; method in brief: as §1
Acinetobacter baumannii [19] = test: Antimicrobial activity against Acinetobacter baumannii M17 after 20 hrs by broth microdilution method; format: functional; settings: M17, 20 h; method in brief: as §1
Proteus vulgaris [20] = test: Antimicrobial activity against Proteus vulgaris ICB 9095 after 20 hrs by broth microdilution method; format: functional; settings: ICB 9095, 20 h; method in brief: as §1
HeLa = test: Cytotoxicity against human HeLa cells at 600 ug/ml after 24 hrs by MTT assay; format: cell-based
Method in brief: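 HeLa (1.5 × 10^4/well, seeded overnight) or SH-SY5Y (2 × 10^4/well, differentiated 5 days with 10 μM trans-retinoic acid) in DMEM/Ham's F-12 with 5% or 15% FBS. Peptide added at 600 μg/mL for 24 h at 37 °C, 5% CO2. MTT 0.5 mg/mL for 4 h, then SDS/HCl for 16 h; A590 read against 650 nm. Normalized to PBS (100%); DMSO 12% as positive control.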

Acinetobacter baumannii [21] = test: Antimicrobial activity against Acinetobacter baumannii ICB 14073 after 20 hrs by broth microdilution method; format: functional; settings: ICB 14073, 20 h; method in brief: as §1
Escherichia coli [22] = test: Antimicrobial activity against Escherichia coli Neumann after 20 hrs by broth microdilution method; format: functional; method in brief: as §1
Pseudomonas aeruginosa [23] = test: Antimicrobial activity against Pseudomonas aeruginosa PAO1 after 20 hrs by broth microdilution method; format: functional; settings: PAO1, 20 h; method in brief: as §2
Enterobacter cloacae [24] = test: Antimicrobial activity against Enterobacter cloacae Ha89 after 20 hrs by broth microdilution method; format: functional; settings: Ha89, 20 h; method in brief: as §1
[25] = Drug uptake in Escherichia coli BL21 AI assessed as intracellular localization at 30 ug/ml after 20 mins by confocal fluorescence microscopy; format: ADME, cell-based; settings: escherichia coli bl21, 20 min; in the assay text read “30 uM” for “30 ug/ml”
Method in brief: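 E. coli BL21 AI overnight culture diluted to 1.5 × 10^7 cells/mL in 1% TSB. 5(6)-Carboxyfluorescein N-terminally labelled peptide added at 30 μmol/L final, with 60-fold molar excess of TAMRA to quench extracellular fluorescence. Imaged at room temperature at 20 and 50 min by confocal laser scanning microscopy (488 nm excitation), with phase contrast.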

Escherichia coli [26] = test: Antimicrobial activity against Escherichia coli 70329001 after 20 hrs by broth microdilution method; format: functional; settings: Escherichia coli, 70329001, 20 h; method in brief: as §1
Klebsiella pneumoniae [27] = test: Antimicrobial activity against Klebsiella pneumoniae 63 after 20 hrs by broth microdilution method; format: functional; settings: Klebsiella pneumoniae, 63, 20 h; method in brief: as §2
Enterobacter cloacae [28] = test: Antimicrobial activity against Enterobacter cloacae Ha088 after 20 hrs by broth microdilution method; format: functional; settings: Ha088, 20 h; method in brief: as §1
[29] = Stability in 25% mouse serum assessed as half life at 75 ug/ml by MALDI-TOF-MS analysis; format: ADME, cell-free; method in brief: as §3

## H-VDKPPYLPRPRPPRRIYNR-NH2 [ONCOCIN]
Stenotrophomonas [1]
  MIC: 8 µg/mL
Klebsiella pneumoniae [2]
  MIC: 1 µg/mL
Escherichia coli [3]
  MIC: 1 µg/mL
Acinetobacter baumannii [4]
  MIC: 1 µg/mL
Serum [5]
  Activity: 20%
Serum [6]
  Activity: 10%
Escherichia coli [7]
  MIC: 0.5 µg/mL
Escherichia coli [8]
  MIC: 4 µg/mL
[9]
  Activity: Non-toxic
Escherichia coli [10]
  MIC: 4 µg/mL
Proteus vulgaris [11]
  MIC: 4 µg/mL
Klebsiella pneumoniae [12]
  MIC: 0.25 µg/mL
Pseudomonas aeruginosa [13]
  MIC: 4 µg/mL
Enterobacter cloacae [14]
  MIC: 0.5 µg/mL
Pseudomonas aeruginosa [15]
  MIC: 8 µg/mL
Pseudomonas aeruginosa [16]
  MIC: 2 µg/mL
Serum [17]
  Activity: 20%
Stenotrophomonas [18]
  MIC: 32 µg/mL
Acinetobacter baumannii [19]
  MIC: 1 µg/mL
Proteus vulgaris [20]
  MIC: 4 µg/mL
HeLa
  Activity: Non-toxic
Acinetobacter baumannii [21]
  MIC: 2 µg/mL
Escherichia coli [22]
  MIC: 2 µg/mL
Pseudomonas aeruginosa [23]
  MIC: 2 µg/mL
Enterobacter cloacae [24]
  MIC: 0.25 µg/mL
[25]
  Activity: Active
Escherichia coli [26]
  MIC: 1 µg/mL
Klebsiella pneumoniae [27]
  MIC: 8 µg/mL
Enterobacter cloacae [28]
  MIC: 0.125 µg/mL
[29]
  half-life at 75 ug/ml: 1.17 h

From ChEMBL document CHEMBL1155452, “Oncocin (VDKPPYLPRPRPPRRIYNR-NH2): a novel antibacterial peptide optimized against gram-negative human pathogens” (J Med Chem, 2010)
